Experimental data as given in ChEMBL document CHEMBL4477233, “Discovery of novel TAOK2 inhibitor scaffolds from high-throughput screening” (Bioorg Med Chem Lett, 2016).
Calls of active or inactive are those of the source. The rule behind the calls is not given here.

Key:
[1] = target: T1, Serine/threonine-protein kinase TAO2 (Homo sapiens) (UniProt Q9UL54); assay: Inhibition of TAOK2 in human U2OS cells assessed as inhibition of cellular autophagy measured as GFP-LC3 accumulation at 50 uM after 24 hrs by flow cytometric analysis; format: cell-based
T1 sequence (whole entry): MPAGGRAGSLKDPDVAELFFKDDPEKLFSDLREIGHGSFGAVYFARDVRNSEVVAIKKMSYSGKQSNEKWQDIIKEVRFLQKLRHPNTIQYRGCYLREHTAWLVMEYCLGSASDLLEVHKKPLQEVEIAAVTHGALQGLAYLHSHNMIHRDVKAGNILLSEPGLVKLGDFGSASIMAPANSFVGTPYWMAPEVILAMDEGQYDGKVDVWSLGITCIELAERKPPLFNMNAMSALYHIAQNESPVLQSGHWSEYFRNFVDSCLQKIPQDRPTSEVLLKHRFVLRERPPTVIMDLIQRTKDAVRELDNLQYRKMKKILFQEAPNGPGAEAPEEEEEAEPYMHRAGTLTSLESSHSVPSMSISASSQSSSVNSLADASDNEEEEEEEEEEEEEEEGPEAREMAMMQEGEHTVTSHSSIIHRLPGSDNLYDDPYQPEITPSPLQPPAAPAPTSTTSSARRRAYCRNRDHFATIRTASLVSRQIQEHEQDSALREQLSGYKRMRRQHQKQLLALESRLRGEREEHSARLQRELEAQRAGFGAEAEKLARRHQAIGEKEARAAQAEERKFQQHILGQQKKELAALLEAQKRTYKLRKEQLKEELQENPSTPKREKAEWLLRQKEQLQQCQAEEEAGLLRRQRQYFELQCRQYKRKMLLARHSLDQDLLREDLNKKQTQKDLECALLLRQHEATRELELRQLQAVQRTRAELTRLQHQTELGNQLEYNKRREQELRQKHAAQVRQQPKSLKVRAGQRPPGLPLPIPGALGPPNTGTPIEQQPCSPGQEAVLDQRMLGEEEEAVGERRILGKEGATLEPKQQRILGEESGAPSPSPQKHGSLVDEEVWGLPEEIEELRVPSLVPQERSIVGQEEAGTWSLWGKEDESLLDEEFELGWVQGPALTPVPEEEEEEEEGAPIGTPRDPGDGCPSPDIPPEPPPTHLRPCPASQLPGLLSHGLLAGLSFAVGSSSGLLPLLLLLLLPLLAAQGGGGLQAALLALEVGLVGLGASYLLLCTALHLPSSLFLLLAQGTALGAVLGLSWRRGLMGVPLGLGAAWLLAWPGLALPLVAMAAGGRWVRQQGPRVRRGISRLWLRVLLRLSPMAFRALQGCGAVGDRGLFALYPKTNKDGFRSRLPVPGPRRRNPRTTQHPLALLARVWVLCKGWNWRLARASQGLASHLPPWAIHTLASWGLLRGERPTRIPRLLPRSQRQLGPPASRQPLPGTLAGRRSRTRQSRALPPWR
Outline: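 U2OS cells stably expressing GFP–LC3 were exposed to compound at 50 µM in the medium for 24 h. GFP fluorescence was read by flow cytometry. The median value from 20,000 cells per condition was normalized to DMSO vehicle within each experiment. Data are mean + SD of >2 independent experiments, compared with vehicle by unpaired t test.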

[2] = target: RAF proto-oncogene serine/threonine-protein kinase (Homo sapiens) (UniProt P04049); assay: Inhibition of human RAF-1; settings: concentration not given here
[3] = target: T1, Serine/threonine-protein kinase TAO2 (Homo sapiens); assay: Inhibition of TAOK2 in human U2OS cells assessed as inhibition of cellular autophagy measured as P62 accumulation at 50 uM after 24 hrs by western blot analysis; format: cell-based
Outline: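 GFP–LC3-expressing U2OS cells were treated for 24 h with compound at 50 µM or with DMSO alone. p62 (SQSTM1) abundance was then assessed by Western blotting as a readout of autophagic degradation.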

[4] = target: T2, Interleukin-1 receptor-associated kinase 4 (Homo sapiens) (UniProt Q9NWZ3); assay: Inhibition of human IRAK4; settings: concentration not given here
T2 sequence (whole entry): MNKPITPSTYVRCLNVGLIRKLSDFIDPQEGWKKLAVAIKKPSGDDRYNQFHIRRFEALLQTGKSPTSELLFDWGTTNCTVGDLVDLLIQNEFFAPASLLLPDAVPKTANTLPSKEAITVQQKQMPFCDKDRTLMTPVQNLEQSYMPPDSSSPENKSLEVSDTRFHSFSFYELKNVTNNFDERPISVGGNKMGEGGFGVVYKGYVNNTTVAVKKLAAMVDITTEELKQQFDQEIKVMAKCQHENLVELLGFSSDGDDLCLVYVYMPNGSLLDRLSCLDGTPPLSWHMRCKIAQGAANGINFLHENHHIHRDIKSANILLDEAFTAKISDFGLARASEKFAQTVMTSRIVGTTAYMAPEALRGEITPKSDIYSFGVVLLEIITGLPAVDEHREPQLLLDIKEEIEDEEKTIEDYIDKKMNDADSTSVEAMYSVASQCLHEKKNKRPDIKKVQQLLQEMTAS

[5] = target: Mitogen-activated protein kinase kinase kinase kinase 4 (Homo sapiens) (UniProt O95819); assay: Inhibition of human HGK; settings: concentration not given here
[6] = target: Glycogen synthase kinase-3 beta (Homo sapiens) (UniProt P49841); assay: Inhibition of human GSK3beta; settings: concentration not given here
[7] = target: T1, Serine/threonine-protein kinase TAO2 (Homo sapiens); assay: Inhibition of human TAO2; settings: concentration not given here
[8] = target: Mitogen-activated protein kinase 8 (Homo sapiens) (UniProt P45983); assay: Inhibition of human JNK1; settings: concentration not given here
Chain of Mitogen-activated protein kinase 8 (Homo sapiens) (P45983 whole entry): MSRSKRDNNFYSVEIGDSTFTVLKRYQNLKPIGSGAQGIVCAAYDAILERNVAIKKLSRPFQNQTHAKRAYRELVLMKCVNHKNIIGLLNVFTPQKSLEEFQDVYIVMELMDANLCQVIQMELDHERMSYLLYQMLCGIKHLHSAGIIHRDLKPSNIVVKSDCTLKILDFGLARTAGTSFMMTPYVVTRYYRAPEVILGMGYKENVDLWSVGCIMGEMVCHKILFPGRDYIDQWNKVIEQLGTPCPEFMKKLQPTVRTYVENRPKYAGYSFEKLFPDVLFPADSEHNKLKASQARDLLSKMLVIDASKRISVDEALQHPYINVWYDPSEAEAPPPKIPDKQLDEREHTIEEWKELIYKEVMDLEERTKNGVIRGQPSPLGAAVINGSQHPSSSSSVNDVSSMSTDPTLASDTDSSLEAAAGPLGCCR

Chain of RAF proto-oncogene serine/threonine-protein kinase (Homo sapiens) (P04049 whole entry): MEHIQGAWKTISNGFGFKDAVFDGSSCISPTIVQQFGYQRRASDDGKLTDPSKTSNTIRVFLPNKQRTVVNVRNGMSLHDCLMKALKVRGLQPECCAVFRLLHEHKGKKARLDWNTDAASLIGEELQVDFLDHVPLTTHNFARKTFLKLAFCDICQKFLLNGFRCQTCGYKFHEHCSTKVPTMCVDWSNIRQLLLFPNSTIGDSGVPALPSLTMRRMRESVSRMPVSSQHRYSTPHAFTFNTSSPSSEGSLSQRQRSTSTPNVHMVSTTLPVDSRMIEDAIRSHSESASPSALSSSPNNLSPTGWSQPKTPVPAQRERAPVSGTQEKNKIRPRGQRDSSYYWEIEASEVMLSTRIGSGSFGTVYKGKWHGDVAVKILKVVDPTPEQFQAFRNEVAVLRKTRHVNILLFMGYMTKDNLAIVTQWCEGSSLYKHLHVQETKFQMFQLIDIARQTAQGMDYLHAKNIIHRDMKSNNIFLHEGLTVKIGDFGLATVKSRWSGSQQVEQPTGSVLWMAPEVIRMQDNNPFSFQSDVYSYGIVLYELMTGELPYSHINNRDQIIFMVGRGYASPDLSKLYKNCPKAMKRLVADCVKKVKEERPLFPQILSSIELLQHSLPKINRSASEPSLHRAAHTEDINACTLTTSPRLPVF
Chain of Glycogen synthase kinase-3 beta (Homo sapiens) (P49841 whole entry, looked up): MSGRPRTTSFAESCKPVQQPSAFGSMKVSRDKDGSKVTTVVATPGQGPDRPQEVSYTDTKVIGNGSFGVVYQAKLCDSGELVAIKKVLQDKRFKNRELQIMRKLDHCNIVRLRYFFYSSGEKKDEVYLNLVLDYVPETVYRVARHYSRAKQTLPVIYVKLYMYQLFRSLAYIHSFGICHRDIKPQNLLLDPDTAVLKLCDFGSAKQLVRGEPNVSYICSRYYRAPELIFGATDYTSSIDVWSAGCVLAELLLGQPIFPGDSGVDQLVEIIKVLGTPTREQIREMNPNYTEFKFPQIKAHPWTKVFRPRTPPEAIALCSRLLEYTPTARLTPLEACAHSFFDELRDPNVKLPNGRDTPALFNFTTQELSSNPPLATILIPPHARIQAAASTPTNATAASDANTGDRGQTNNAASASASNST
Chain of Mitogen-activated protein kinase kinase kinase kinase 4 (Homo sapiens) (O95819 2-1239 limits assumed): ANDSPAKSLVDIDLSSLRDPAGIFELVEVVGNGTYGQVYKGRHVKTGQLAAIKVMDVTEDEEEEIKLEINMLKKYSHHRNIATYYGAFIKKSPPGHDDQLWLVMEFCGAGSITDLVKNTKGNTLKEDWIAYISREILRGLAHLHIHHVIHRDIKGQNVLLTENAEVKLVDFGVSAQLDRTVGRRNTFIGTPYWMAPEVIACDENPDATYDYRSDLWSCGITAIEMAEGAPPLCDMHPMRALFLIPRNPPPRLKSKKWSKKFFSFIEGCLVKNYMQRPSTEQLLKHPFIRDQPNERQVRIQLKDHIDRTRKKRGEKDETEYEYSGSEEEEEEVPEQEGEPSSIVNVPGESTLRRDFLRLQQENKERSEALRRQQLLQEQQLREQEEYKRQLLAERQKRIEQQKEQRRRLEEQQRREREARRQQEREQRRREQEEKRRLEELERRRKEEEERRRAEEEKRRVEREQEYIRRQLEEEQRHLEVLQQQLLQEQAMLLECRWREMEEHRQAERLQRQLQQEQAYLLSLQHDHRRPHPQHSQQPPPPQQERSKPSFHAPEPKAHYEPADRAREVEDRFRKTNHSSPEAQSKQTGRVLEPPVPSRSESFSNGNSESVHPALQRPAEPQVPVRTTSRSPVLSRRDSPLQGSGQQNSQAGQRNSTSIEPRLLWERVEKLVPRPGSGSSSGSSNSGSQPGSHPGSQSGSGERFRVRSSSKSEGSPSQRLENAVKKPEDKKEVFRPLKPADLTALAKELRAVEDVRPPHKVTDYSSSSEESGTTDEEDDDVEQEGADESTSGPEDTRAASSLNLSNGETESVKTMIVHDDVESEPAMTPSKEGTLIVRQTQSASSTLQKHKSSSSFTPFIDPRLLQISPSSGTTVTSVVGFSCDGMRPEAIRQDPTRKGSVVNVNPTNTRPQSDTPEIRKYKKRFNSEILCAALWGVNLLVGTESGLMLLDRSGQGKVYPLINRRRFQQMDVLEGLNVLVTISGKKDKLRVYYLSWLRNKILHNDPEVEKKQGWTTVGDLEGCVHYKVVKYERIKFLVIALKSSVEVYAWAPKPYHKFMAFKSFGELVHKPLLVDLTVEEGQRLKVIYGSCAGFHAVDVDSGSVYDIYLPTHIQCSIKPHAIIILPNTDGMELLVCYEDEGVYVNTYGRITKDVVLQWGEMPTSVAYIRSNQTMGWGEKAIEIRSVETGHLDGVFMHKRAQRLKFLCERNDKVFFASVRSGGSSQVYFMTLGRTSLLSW

| Compound | inhibition [1] | inhibition [3] | inhibition [7] [%] | also measured |
| --- | --- | --- | --- | --- |
| O=C(O)c1cc(-c2ccc(-c3ccccc3[N+](=O)[O-])o2)nc2ccc3ccccc3c12 | Active |  |  |  |
| Cc1ccc(NCCCC(=O)N/N=C/c2cc(Br)cc(Br)c2O)cc1 | Active |  |  |  |
| CCC(=O)Nc1nc(C)c(-c2csc(Nc3cc(OC)ccc3OC)n2)s1 | Active | inactive | > 50 | inhibition [2]: > 50%; inhibition [4]: > 50%; inhibition [5]: > 50%; inhibition [6]: > 50%; inhibition [8]: > 50% |
| CS(=O)(=O)c1ccc2nc(NC(=O)CCCOc3ccc(Cl)cc3)sc2c1 | Active | Active | > 50 |  |
| CCOCCCn1c(=S)[nH]c2cc(C(=O)NCC3COc4ccccc4O3)ccc2c1=O (stereo not given) | Active | Active | > 50 |  |
| Cc1ccc(C(=O)CSc2nnc(-c3ccncc3)[nH]2)c(C)c1 | Active |  |  |  |
| O=C(NCC1COc2ccccc2O1)c1ccc(NC(=O)c2ccco2)cc1 (stereo not given) | Active | Active |  |  |
| c1cc2[nH]c3c(c2c2nonc12)CCCC3 | Active |  |  |  |
